Assay results taken from ChEMBL document CHEMBL2062368, “The cell adhesion and proliferation activities of a peptide derived from human tenascin-C are dependent on two Ile residues” (Bioorg Med Chem, 2012).
The source made the active and inactive calls. The calls are words filed in the database; no cut-off is given here.

Assays:
Assay type in all cases: cell-based
Conditions in all cases: NIH3T3
[1] = biological target: T1, Syndecan-4 (Mus musculus) (UniProt O35988); assay: Binding affinity to syndecan 4 in mouse NIH/3T3 cells assessed as stimulation of beta 1 integrin-mediated cell adhesion at 50 ug/ml […] by microscopic analysis
T1 sequence (whole entry): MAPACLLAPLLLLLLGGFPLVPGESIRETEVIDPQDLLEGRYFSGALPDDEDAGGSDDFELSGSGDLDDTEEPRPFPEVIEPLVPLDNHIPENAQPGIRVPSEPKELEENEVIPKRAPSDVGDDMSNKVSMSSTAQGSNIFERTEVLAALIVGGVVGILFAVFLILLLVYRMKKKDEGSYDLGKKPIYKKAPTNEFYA
In short: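 Wells coated with fibronectin at 37 °C, blocked with BSA. NIH-3T3 cell suspension plus peptide (50 µg/ml) or PBS control incubated 1 h at 37 °C. Non-adhered cells washed off; attached cells counted by microscope in 4 independent fields. Mean ± S.E. of triplicate measurements.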

[2] = biological target: T1, Syndecan-4 (Mus musculus); assay: Binding affinity to syndecan 4 in mouse NIH/3T3 cells assessed as increase in cell proliferation at 25 to 50 ug/ml after 2 days by MTT assay relative to TNIIIA2 peptide
In short: (§1)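 NIH-3T3 cells with peptide at 25 and 50 µg/ml on fibronectin-coated, BSA-blocked wells, 2 days at 37 °C. MTT (0.5 mg/ml in phenol-red-free RPMI-1640) added for a further 3 h. Dye solubilized in acidic isopropanol (0.04 M HCl), absorbance read at 570 nm minus 650 nm background.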

[3] = biological target: T1, Syndecan-4 (Mus musculus); assay: Binding affinity to syndecan 4 in mouse NIH/3T3 cells assessed as stimulation of beta 1 integrin-mediated cell spreading at 50 ug/ml […] by microscopic analysis
In short: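 Fibronectin-coated, BSA-blocked wells; NIH-3T3 cells incubated with peptide (50 µg/ml) or PBS control for 1 h at 37 °C, then washed. Spread cells counted under a microscope in 4 independent fields; mean ± S.E. of triplicates.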

[4] = biological target: T1, Syndecan-4 (Mus musculus); assay: Binding affinity to syndecan 4 in mouse NIH/3T3 cells assessed as induction of cell proliferation at 25 to 50 ug/ml after 2 days by MTT assay; in short: as §1

Row | Substance | Activity [1] | fold change (FC) [2] | Activity [3] | Activity [4]
1 | H-RSTDLPGLKAATHATITIRGVKC-OH | Active | – | inactive | –
2 | H-RSTDLPGLKAATHYAITIRGVKC-OH | Active | – | – | –
3 | H-RSTDLPGLKAATHYTATIRGVKC-OH | Active | – | inactive | inactive
4 | H-RSTDLPGLKAATHYTIAIRGVKC-OH | Active | – | – | –
5 | H-RSTDLPGLKAATHYTITARGVKC-OH | Active | – | inactive | inactive

Now from value to substance:

Row | Activity [1] | fold change (FC) [2] | Activity [3] | Activity [4] | Substance
6 | inactive | 2 | inactive | – | H-ASTDLPGLKAATHYTITIRGVKC-OH
7 | inactive | 2 | inactive | – | H-RSTDLPGLAAATHYTITIRGVKC-OH
8 | inactive | – | inactive | Active | H-RSTDLPGLKAATHYTITIAGVKC-OH
9 | Active | – | Active | Active | H-RSTDLPGLKAATHYTITIRGVKC-OH
